Only some compounds are listed: those with a hit (about 3.5% of all), similar ones and a draw of the others.
MrgX1 PAM = human MrgX1 positive allosteric modulation, primary screen | AID 588675 | MrgX1-HEK293, Fluo-4 calcium flux, FDSS; hits give high values | 0.63% of 310,000 active | B-score at 10 µM;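 active = plate-corrected calcium response at least 3 library SD above typical, normal starting fluorescence, not activating the receptor alone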;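 note: compound read alongside a low EC10 to EC30 dose of BAM8-22 agonist; peak minus trough fluorescence over baseline measured at the second addition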
RGS4 act = potentiators or activators of RGS4 | B-score at 10 µM | 0.92% of 310,000 active | HEK293 M3R/inducible RGS4, carbachol calcium flux Fluo4; hits give low values;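 active = B-score of the integrated calcium signal more than 4 SD below the library mean, with starting fluorescence not abnormally high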;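 note: negative B-score means reduced calcium response which marks RGS4 activation or potentiation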
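Assay system: Inducible-RGS4 HEK293 cells carrying M3 receptor | Schedule: Compound preincubation 20 min at room temperature before agonist | Signal: Kinetic calcium fluorescence imaging with Fluo4-AM dye, 2 µM | Read-out basis: B score from integrated fluorescence ratio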
RGS4 block = inhibitors of human RGS4. P49798. AID 463165. 0.45% of 310,000 active. B-score at 10 µM. HEK293 M3R/RGS4 inducible, Fluo-4 calcium flux; hits give high values; triggered by carbachol at its EC20;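 active = B-score, a plate-corrected calcium signal, over three deviations above library mean, with baseline fluorescence within five deviations of library mean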;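 note: RGS4 expression induced by doxycycline in cells with stable M3 receptor; B-score is computed from the integrated fluorescence ratio over baseline after carbachol; higher B-score means a larger calcium signal and so more RGS4 inhibition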
Target sequence (P49798 whole entry, looked up): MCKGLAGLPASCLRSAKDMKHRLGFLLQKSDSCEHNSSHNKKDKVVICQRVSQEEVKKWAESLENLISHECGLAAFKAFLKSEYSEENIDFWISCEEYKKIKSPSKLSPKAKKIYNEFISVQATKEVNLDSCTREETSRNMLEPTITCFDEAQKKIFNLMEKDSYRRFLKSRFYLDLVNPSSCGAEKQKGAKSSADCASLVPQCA
MrgX1 antagonist = blocks BAM8-22 activation of human MrgX1 receptor. B-score at 10 µM. 1.3% of 310,000 active. AID 588676. Q96LB2. MRGX1-HEK293 calcium flux, Fluo-4, BAM8-22 antagonism; hits give low values;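 active = calcium-response B-score plate-corrected more than 3 library SD below zero, starting fluorescence within 5 deviations, no agonist response on first addition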;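 note: peak minus trough fluorescence over baseline after final BAM8-22 challenge near maximal dose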
MrgX1 ag = human MrgX1 receptor agonism, primary screen. Q96LB2. MrgX1-HEK293 cells, Fluo-4 calcium fluorescence, agonist mode; hits give high values. B-score at 10 µM. 0.44% of 310,000 active. AID 588627;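 active = calcium response B-score plate-corrected fluorescence ratio at least 3 library SD, with starting fluorescence B-score inside 5 SD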
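Test system: HEK293 cells stably expressing human MrgX1 receptor; Input: fifteen thousand cells per well; Dosing: compound delivered in addition one of three; Schedule: overnight seeding, then 1 h dark dye loading; Technique: Fluo-4 NW calcium fluorescence; Measure: B-scored fluorescence response ratio; Controls: positive and negative controls per plate.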
Numbers stand for hits; i = inactive.

SMILES	MrgX1 PAM	RGS4 act	RGS4 block	MrgX1 antagonist	MrgX1 ag
CS(=O)(=O)c1ccc(-c2nnc(NC(=O)c3cccc(N4C(=O)CCC4=O)c3)o2)cc1	i	i	i	i	i
COC(=O)c1ccc(NC(=S)NCCc2cccc(C)c2)cc1	i	i	i	i	i
Cc1ccc(C(=O)O/N=C2\CC3CCC2(C)C3(C)C)cc1 (stereo not given)	6.6	i	i	i	i
N#Cc1ccc(C(=O)NCC(c2ccco2)N2CCCC2)cc1 (stereo not given)	i	i	i	i	i
COc1ccc(C(O)(CCc2ccccc2)CCN2CCCCC2)cc1 (stereo not given)	i	-8.9	i	i	i
O=c1c2c(nc3n1CCCCC3)sc1c(O)c(Br)ccc12	i	i	i	-5.4	i
Cn1cc(C=C2C(=O)OC3(CCCCC3)OC2=O)c2ccccc21	i	i	i	i	i
N=c1c2c(-c3ccccc3)c(-c3ccccc3)n(Cc3ccco3)c2ncn1CCCn1ccnc1	i	i	i	i	i
CC(NC(=O)CN1CCCC1)C12CC3CC(CC(C3)C1)C2 (stereo not given)	i	i	i	i	i
Cc1csc(N/N=C/c2ccc(O)c([N+](=O)[O-])c2)n1	i	i	i	-6	i
COc1cc(/C=C2\C(=O)NN(c3ccccc3)C2=O)cc([N+](=O)[O-])c1O	i	i	i	i	i
CN(CCC1CCOCC1)C(=O)CC1C(=O)NCCN1Cc1ccccc1F (stereo not given)	i	i	i	i	i
CC1Cc2ccccc2N1C(=O)CN1CCCCC1 (stereo not given)	i	i	i	i	i
CC(C)Oc1ccc(OCCCN2CCCCCC2)cc1	i	-7.2	i	i	i
Cc1ccc(CN2C3CCCC2CC(NC(=O)c2ccc(F)cc2)C3)cc1 (stereo not given)	i	i	i	i	i
COc1ccc(/C=N/NC(=O)CCn2cnc(-c3ccccc3)c2-c2ccccc2)cc1OC	i	i	i	-5.6	i
COC(=O)[C@@]1(Cc2ccccc2)[C@H]2c3cc(C(=O)N4CCCC4)n(CCSCCO)c3C[C@H]2CN1C(=O)c1ccccc1	i	i	i	-5.2	i
CCC1C(=O)C(CC)C(c2ccccc2)NC1c1ccccc1 (stereo not given)	i	i	i	i	i
c1ccc(-c2oc3ncnc(NCCCn4ccnc4)c3c2-c2ccccc2)cc1	i	i	i	-5.4	i
CC1(C)CC2CC(C)(CN2S(=O)(=O)c2ccc(C(=O)Nc3cc(S(=O)(=O)N4CCOCC4)ccc3Cl)cc2)C1 (stereo not given)	i	-7.2	i	i	i
Cc1ccc(SCc2[nH]nc3c2C2(CCSCC2)C(C#N)=C(N)O3)cc1	i	i	i	i	i
CCN(CC)c1ccc(/C=C/C(=O)c2cccnc2)cc1	i	i	i	i	i
O=C(Oc1cccc2cccnc12)c1cccc(N2C(=O)C3C4CCC(C4)C3C2=O)c1 (stereo not given)	i	i	6	i	i
COCCNc1nc(-c2ccc(OC)cc2)c(-c2ccc(OC)cc2)s1	i	i	i	i	i
O=C(Nc1ccccc1)C1=C[C@H](c2ccccc2)C[C@H](OCc2ccc(CO)cc2)O1	7.3	i	i	i	i
SMILES	MrgX1 PAM	RGS4 act	RGS4 block	MrgX1 antagonist	MrgX1 ag
CC(C)[C@H](NS(=O)(=O)c1ccccc1)C(=O)OCC(=O)Nc1ccccc1Sc1ccccc1	i	i	i	-6.44	i
O=S1(=O)N=C(N(CCO)/N=C/c2ccc(Cl)cc2)c2ccccc21	i	i	i	i	i
COc1cccc(CN(C)C(=O)c2cc(-c3ccc(F)cc3)nc3ccccc23)c1	i	-8.1	i	-15	i
O=C(O)Cc1ccc(NC(=O)C2CC=CCC2C(=O)O)cc1 (stereo not given)	i	i	i	-8.3	i
CC(C)NCC(O)c1ccc(O)c(O)c1 (stereo not given)	i	i	i	i	33
COc1ccc(OC)c(/C=C2\Oc3cc(OCC(=O)N4CCC(C(=O)O)CC4)ccc3C2=O)c1	i	i	i	i	54.8
CC1(c2ccc(OC(F)F)cc2)NC(=O)N(CC(=O)Nc2ccc3[nH]c(=O)[nH]c3c2)C1=O (stereo not given)	i	i	i	i	i
CCc1ccc(NSc2ccccc2[N+](=O)[O-])cc1	6.6	-8.2	i	i	i
CCOC(=O)C1=C(COC(=O)/C=C/c2cccc(OC)c2)NC(=O)NC1C (stereo not given)	i	-7	i	i	i
COC(=O)c1ccc(N2CCc3ccccc32)c([N+](=O)[O-])c1	7.7	i	i	i	i

Source: PubChem (Johns Hopkins Ion Channel Center)
